Laboratory results: ChEMBL document CHEMBL3785029, “Synthesis and Characterization of Fatty Acid Conjugates of Niacin and Salicylic Acid” (J Med Chem, 2016)
Activity calls are given as the source filed them. The calls are words filed in the database; no cut-off is given here.

Experiments:
[1] = Plasma concentration in Sprague-Dawley rat at 300 mg/kg, qd administered through oral gavage for 7 days measured 2 hrs post last dose by LC/MS/MS analysis; type: ADME, organism-based
Liver = experiment: Drug metabolism in Sprague-Dawley rat liver assessed as niacin formation at 300 mg/kg, qd administered through oral gavage for 7 days measured 2 hrs post last dose by LC/MS/MS analysis; type: ADME, organism-based; conditions: in vivo, BLD = below limit of detection
Intestine = experiment: Drug metabolism in Sprague-Dawley rat intestine assessed as nicotinuric acid formation at 300 mg/kg, qd administered through oral gavage for 7 days measured 2 hrs post last dose by LC/MS/MS analysis; type: ADME, organism-based; conditions: in vivo
Rattus norvegicus [2] = experiment: Cmax in portal vein cannulated Sprague-Dawley rat assessed as N-(2-aminoethyl)nicotinamide at 30 mg/kg, po measured up to 140 mins; type: ADME, organism-based; design: dose 30 mg/kg, route oral; conditions: in vivo
In short: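 Sprague Dawley rats surgically fitted with indwelling jugular vein and portal vein cannulas; oral dosing, then serial blood draws from both portal and jugular veins at 10, 20, 40 min and 1, 2, 4, 6 hr post dose; plasma analysed for parent and metabolites by LC/MS/MS.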

[3] = target: T1, Sterol regulatory element-binding protein 2 (Homo sapiens) (UniProt Q12772); experiment: Inhibition of SREBP2 maturation in human HepG2 cells at 25 uM after overnight incubation by immunoblot analysis in the presence of atorvastatin; type: cell-based
T1 sequence (whole entry): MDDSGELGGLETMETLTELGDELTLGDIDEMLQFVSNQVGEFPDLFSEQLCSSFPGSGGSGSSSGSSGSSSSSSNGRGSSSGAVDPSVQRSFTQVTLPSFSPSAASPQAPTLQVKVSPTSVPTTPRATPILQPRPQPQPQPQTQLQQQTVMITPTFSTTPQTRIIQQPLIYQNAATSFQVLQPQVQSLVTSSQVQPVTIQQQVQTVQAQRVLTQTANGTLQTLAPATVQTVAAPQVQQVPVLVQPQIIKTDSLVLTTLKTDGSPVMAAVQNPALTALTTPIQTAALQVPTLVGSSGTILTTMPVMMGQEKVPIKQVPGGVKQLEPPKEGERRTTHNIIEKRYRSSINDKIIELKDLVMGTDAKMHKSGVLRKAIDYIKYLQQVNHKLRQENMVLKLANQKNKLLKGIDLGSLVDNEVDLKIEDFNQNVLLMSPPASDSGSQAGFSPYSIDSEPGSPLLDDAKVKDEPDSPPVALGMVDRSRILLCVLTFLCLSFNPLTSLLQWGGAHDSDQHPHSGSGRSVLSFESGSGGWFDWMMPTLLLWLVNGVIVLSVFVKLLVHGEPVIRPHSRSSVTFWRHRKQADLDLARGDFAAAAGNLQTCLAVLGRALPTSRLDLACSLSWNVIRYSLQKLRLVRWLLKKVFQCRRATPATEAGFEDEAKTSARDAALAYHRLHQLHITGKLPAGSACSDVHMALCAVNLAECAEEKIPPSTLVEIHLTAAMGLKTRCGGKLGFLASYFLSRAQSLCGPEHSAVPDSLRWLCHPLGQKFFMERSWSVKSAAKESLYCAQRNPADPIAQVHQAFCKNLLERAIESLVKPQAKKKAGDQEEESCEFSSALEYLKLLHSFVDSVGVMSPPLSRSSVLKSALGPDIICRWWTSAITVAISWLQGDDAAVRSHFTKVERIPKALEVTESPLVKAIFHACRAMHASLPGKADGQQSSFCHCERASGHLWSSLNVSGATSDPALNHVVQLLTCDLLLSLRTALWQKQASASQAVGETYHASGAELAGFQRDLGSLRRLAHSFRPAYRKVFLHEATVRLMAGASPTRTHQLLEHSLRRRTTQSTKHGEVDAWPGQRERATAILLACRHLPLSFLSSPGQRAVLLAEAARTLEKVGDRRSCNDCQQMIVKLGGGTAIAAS
In short: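 Human HepG2 cells incubated with compound (25 and 50 µM), alone or together with 10 µM atorvastatin; mature SREBP-2 protein level assessed.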

[4] = target: T2, Fatty-acid amide hydrolase 1 (Rattus norvegicus, UniProt P97612); experiment: Drug metabolism in rat liver lysate assessed as FAAH-mediated compound hydrolysis at 5 uM by LC-MS-MS analysis; type: ADME, tissue-based
T2 sequence (P97612 whole entry): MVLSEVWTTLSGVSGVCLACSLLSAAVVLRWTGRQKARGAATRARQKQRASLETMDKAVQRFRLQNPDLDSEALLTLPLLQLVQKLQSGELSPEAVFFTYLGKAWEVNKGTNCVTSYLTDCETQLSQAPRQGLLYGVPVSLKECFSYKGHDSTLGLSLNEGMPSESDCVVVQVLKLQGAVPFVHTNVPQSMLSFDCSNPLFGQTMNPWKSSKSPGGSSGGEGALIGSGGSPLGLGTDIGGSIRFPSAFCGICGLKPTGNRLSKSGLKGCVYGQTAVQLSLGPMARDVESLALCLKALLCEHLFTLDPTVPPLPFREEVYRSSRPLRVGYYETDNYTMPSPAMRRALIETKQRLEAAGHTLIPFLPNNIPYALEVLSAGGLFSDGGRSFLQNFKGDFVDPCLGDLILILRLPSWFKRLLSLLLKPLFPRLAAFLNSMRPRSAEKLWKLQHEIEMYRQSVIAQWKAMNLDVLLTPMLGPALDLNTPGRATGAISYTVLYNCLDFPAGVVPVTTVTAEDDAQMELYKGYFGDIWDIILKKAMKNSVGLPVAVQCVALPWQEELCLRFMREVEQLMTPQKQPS
In short: (§1)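 Rat liver lysate, 3 mg/mL final, in 50 mM HEPES / 1 mM EDTA buffer, pre-equilibrated 20 min at 37 °C; reaction started by adding compound in DMSO; incubated at 37 °C and loss of starting material monitored by LC/MS/MS; FAAH inhibitor PF-3845 added where indicated.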

[5] = target: T2, Fatty-acid amide hydrolase 1; experiment: Drug metabolism in rat liver lysate assessed as FAAH-mediated compound hydrolysis at 5 uM by LC-MS-MS analysis in the presence of PF3845; type: ADME, tissue-based; in short: as §1
Rattus norvegicus [6] = experiment: AUClast in Sprague-Dawley rat assessed as salicylate-linker metabolite N-(2-aminoethyl)-2-hydroxy-benzamide at 300 mg/kg, po measured up to 24 hrs post dose; type: ADME, organism-based; design: time < 24 hr, dose 300 mg/kg, route oral; conditions: in vivo
In short: (§2)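 Single oral dose of 300 mg/kg to Sprague Dawley rats. Plasma collected at 0, 0.5, 1, 2, 4, 8 and 24 hr. Analytes were the parent, the salicylate-linker and linker-DHA metabolites, salicylic acid and salicyluric acid; Cmax and AUClast derived.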

Rattus norvegicus [7] = experiment: Cmax in Sprague-Dawley rat assessed as salicyluric acid at 300 mg/kg, po measured up to 24 hrs post dose; type: ADME, organism-based; design: dose 300 mg/kg, route oral; conditions: in vivo; in short: as §2
[8] = Drug metabolism in Sprague-Dawley rat epididymal fat assessed as salicylic acid formation at 300 mg/kg, po administered for 7 days measured 4 hrs post dose on day 7; type: ADME, organism-based, Epididymal fat pad; conditions: in vivo
In short: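 Male Sprague Dawley rats, groups of 4, dosed orally at 300 mg/kg once daily for 14 days. Animals killed on days 1, 3, 7 and 14, with plasma, brain, epididymal fat, liver and muscle taken 4 hr after dosing. Parent, salicylic acid and salicyluric acid were measured.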

Plasma [9] = experiment: Drug uptake in Sprague-Dawley rat plasma at 300 mg/kg, po administered for 14 days followed by 7 day washout cycle measured on day 21; type: ADME, organism-based; conditions: in vivo
Plasma [10] = experiment: Drug metabolism in Sprague-Dawley rat plasma assessed as salicylic acid formation at 300 mg/kg, po administered for 14 days followed by 7 day washout cycle measured on day 21; type: ADME, organism-based; conditions: in vivo

With `CC/C=C\C/C=C\C/C=C\C/C=C\C/C=C\CCCC(=O)NCCNC(=O)c1cccnc1` the concentration at 2 h [1] was 13 ng/mL, the Drug metabolism (Liver) was “BLD” and the Drug metabolism (Intestine) was 1387 ng/g. For the same compound, the Cmax (Rattus norvegicus [2]) was 2061 ng/mL, the inhibition [3] was “Active” and the Drug metabolism ([4]; TDE = time-dependent effect) was “tde”. For the same compound, the Drug metabolism [5] was “metabolite_notdetected”.
In the case of `CC/C=C\C/C=C\C/C=C\C/C=C\C/C=C\C/C=C\CCC(=O)NCCNC(=O)c1ccccc1O` [EDASALONEXENT], the AUClast (Rattus norvegicus [6]) is reported as 2611 ng·h/mL, the Cmax (Rattus norvegicus [7]) is reported as 563 ng/mL and the Drug metabolism [8] is reported as 65.03 ng/g. The Drug metabolism [4] was “metabolite_detected”, the Drug metabolism [5] was “metabolite_notdetected” and the Drug uptake (Plasma [9]) was “Not Active”. For the same compound, the Drug metabolism (Plasma [10]) was “metabolite_notdetected”.
